Usually IC50 stands for the concentration that gives 50% inhibition. Low values mean higher potency, high ones lower potency. Broadly, the AUC(0-inf) is the area under the concentration-time curve extrapolated to infinity. The low end stands for less exposure, the high end for more exposure. One may read the clearance as a measure of how efficiently the substance is removed, as volume per time. The half-life is the time in which the quantity being followed falls by half. Read a low half-life as rapid decline. The bioavailability is the share of a dose that reaches the circulation, judged against a reference dose that is usually intravenous. Higher therefore signals good availability. The term solubility (thermodynamic) denotes solubility found after equilibrating the solid with the medium.

This is an account of results in ChEMBL document CHEMBL1153112, “Identification of a series of substituted 2-piperazinyl-5-pyrimidylhydroxamic acids as potent histone deacetylase inhibitors” (Bioorg Med Chem Lett, 2010).

The target of one series is Histone deacetylase. The experiment in a line: Inhibition of HDAC in human HeLa cells extractt. The series is classed as cell-free.
Series [1] relates to A2780. The experiment in a line: Antiproliferative activity against human A2780 cells. The series is classed as functional, cell-based. In a few lines: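 A2780 ovarian carcinoma proliferation assay in 384-well format, modified from the patent protocol. IC50 given as the mean of triplicate experiments ± SD; some values come from a single experiment.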
In series [2] the test system is A2780. The experiment in a line: Anticancer activity against human A2780 cells expressing p21 waf1,cip1 xenografted in athymic nude mouse assessed as fold increase in fluorescence at 40 mg/kg, po administered once for 3 days relative to R306465. The series is classed as functional. The procedure, abridged:
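A2780 ovarian carcinoma cells engineered to express ZsGreen under the p21waf1,cip1 promoter were grafted subcutaneously into athymic nude mice. Animals were dosed orally at 40 mg/kg for 3 days. In vivo fluorescence induction was then read by noninvasive whole-body imaging and expressed as fold increase versus reference R306465 set at 1.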
(Xenograft models place foreign cells or tissue in a host animal.)

Series [3] in a line: AUC (0 to infinity) in Sprague-Dawley rat at 2.5 mg/kg, iv administered in water at pH 4.4. It is filed as ADME, organism-based. Also noted: time infinity, dose 2.5 mg/kg, route intravenous. As to conditions: plasma. In a few lines:
(§1)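 Male Sprague-Dawley rats. IV arm dosed at 2.5 mg/kg in water at pH 4.4; oral arm dosed at 10 mg/kg in water at pH 4.5. AUC0-inf taken for each route. Clearance and Vdss come from the IV arm. F (%) comes from the oral versus IV exposure.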

Series [4] is described as follows: AUC (0 to infinity) in Sprague-Dawley rat at 10 mg/kg, po administered in water at pH 4.5. The series is classed as ADME, organism-based. Also noted: time infinity, dose 10 mg/kg, route oral. Particulars: plasma. The procedure, abridged:
as §1

Series [5] is described as follows: Volume of distribution at steady state in Sprague-Dawley rat at 2.5 mg/kg, iv administered in water at pH 4.4. The series is classed as ADME, organism-based. Particulars: in vivo, read-out: Vdss. Details: dose 2.5 mg/kg, route intravenous. In a few lines: as §1
Series [6] can be described thus: Clearance in Sprague-Dawley rat at 2.5 mg/kg, iv administered in water at pH 4.4. Details: dose 2.5 mg/kg, route intravenous. The series is classed as ADME, organism-based. Particulars: in vivo. In a few lines:
as §1

Series [7] is described as follows: Half life in Sprague-Dawley rat at 2.5 mg/kg, iv administered in water at pH 4.4 measured 1 to 4 hrs post dose. It is filed as ADME, organism-based. Also noted: dose 2.5 mg/kg, route intravenous. Particulars: in vivo. In a few lines:
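Male Sprague-Dawley rats given 2.5 mg/kg IV in water at pH 4.4. Terminal half-life fitted over the 1 h to 4 h post-dose window.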

The nature of series [8]: Oral bioavailability in Sprague-Dawley rat at 10 mg/kg administered in water at pH 4.5. It is filed as ADME, organism-based. Particulars: in vivo. The procedure, abridged: as §1
Series [9] in a line: Thermodynamic solubility in phosphate-citrate buffer at pH 4.6. It is filed as physicochemical. The procedure, abridged:
(§2)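 Thermodynamic solubility. About 2.5 mg of solid was weighed and equilibrated in phosphate-citrate buffer at the stated pH, then filtered where needed. The filtrate was diluted in 0.1 N HCl/acetonitrile (1/1) and the concentration measured by UPLC.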

A short description of series [10]: Half life in Sprague-Dawley rat at 2.5 mg/kg, iv administered in water at pH 4.4 measured 2 to 8 hrs post dose. It is filed as ADME, organism-based. Also noted: dose 2.5 mg/kg, route intravenous. As to conditions: in vivo. In a few lines:
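Male Sprague-Dawley rats given 2.5 mg/kg IV in water at pH 4.4. Half-life estimated from the 2 h to 8 h post-dose interval.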

Series [11] is described as follows: Thermodynamic solubility in phosphate-citrate buffer at pH 7.4. The series is classed as physicochemical. In a few lines: as §2
A short description of series [12]: Thermodynamic solubility in phosphate-citrate buffer at pH 7.7. The series is classed as physicochemical. The procedure, abridged: as §2

Converted amounts (≈) assume the structure as drawn.

As to `O=C(NO)c1cnc(N2CCC(NC(/C=C/c3ccccc3)CO)CC2)nc1` (centres undefined), the IC50 is 7 nM at Histone deacetylase and 219 nM in the series with A2780 [1] (Homo sapiens, A2780).

Consider `COCC(/C=C/c1ccccc1)N1CCN(c2ncc(C(=O)NO)cn2)CC1` (centres undefined), for which the IC50 is 1.5 nM at Histone deacetylase and 45 nM with A2780 [1] (Homo sapiens, A2780).

Regarding `CN1CCN(CC(/C=C/c2ccccc2)N2CCN(c3ncc(C(=O)NO)cn3)CC2)CC1` (centres undefined), the IC50 against Histone deacetylase was found to be 6.9 nM; in the series with A2780 [1] (Homo sapiens, A2780), 392 nM.

Consider `O=C(NO)c1cnc(N2CCN(C(/C=C/c3ccccc3)C(=O)N3CCOCC3)CC2)nc1` (centres undefined), for which the IC50 stood at 7 nM on Histone deacetylase and 124 nM in the series with A2780 [1] (Homo sapiens, A2780).

As for `O=C(NO)c1cnc(N2CCN(C(/C=C/c3ccc(C(F)(F)F)cc3)CO)CC2)nc1` (centres undefined), the IC50 at Histone deacetylase was found to be 2.1 nM; with A2780 [1] (Homo sapiens, A2780), 65 nM.

For `O=C(NO)c1cnc(N2CCC(CNC(/C=C/c3ccccc3)CO)CC2)nc1` (centres undefined), the IC50 on Histone deacetylase stood at 1.5 nM; in the series with A2780 [1] (Homo sapiens, A2780), 47 nM.

`O=C(NO)c1cnc(N2CCN(C(/C=C/c3ccccc3F)CO)CC2)nc1` (centres undefined): the IC50 against Histone deacetylase is 2 nM; in the series on A2780 [1] (Homo sapiens, A2780) it was under 30 nM.

`O=C(NO)c1cnc(N2CCN(Cc3ccc4ccccc4c3)CC2)nc1`: the IC50 was found to be 1.5 nM on Histone deacetylase and 66 nM in the series on A2780 [1] (Homo sapiens, A2780).

Consider `COc1ccc(/C=C/C(CO)N2CCN(c3ncc(C(=O)NO)cn3)CC2)cc1` (centres undefined), for which the IC50 stood at 0.95 nM on Histone deacetylase and 18 nM in the series on A2780 [1] (Homo sapiens, A2780).

For `O=C(NO)c1cnc(N2CCN(C(/C=C/c3ccccc3)CN3CCOCC3)CC2)nc1` (centres undefined), the IC50 on Histone deacetylase amounted to 11 nM; in the series on A2780 [1] (Homo sapiens, A2780), 315 nM.

For the compound `Cc1ccc(/C=C/C(CO)N2CCN(c3ncc(C(=O)NO)cn3)CC2)cc1` (centres undefined), the IC50 is 1 nM on Histone deacetylase and 18 nM with A2780 [1] (Homo sapiens, A2780).

As to `CC(/C=C/c1ccccc1)N1CCN(c2ncc(C(=O)NO)cn2)CC1` (centres undefined), the IC50 against Histone deacetylase amounted to 1.7 nM; with A2780 [1] (Homo sapiens, A2780) it was 20 nM.

On to `CNC(=O)C(/C=C/c1ccccc1)N1CCN(c2ncc(C(=O)NO)cn2)CC1` (centres undefined), for which the IC50 on Histone deacetylase amounted to 3.3 nM; in the series with A2780 [1] (Homo sapiens, A2780), 159 nM.

For the compound `NC(/C=C/c1ccccc1)CN1CCN(c2ncc(C(=O)NO)cn2)CC1` (centres undefined), the “fold change (FC)” value with A2780 [2] is given as 0.5. Moreover, the IC50 against Histone deacetylase was 3.8 nM; in the series with A2780 [1] (Homo sapiens, A2780), 281 nM.

As for `O=C(NO)c1cnc(N2CCOC(CNC(/C=C/c3ccccc3)CO)C2)nc1` (centres undefined), the IC50 came to 8 nM at Histone deacetylase and 295 nM with A2780 [1] (Homo sapiens, A2780).

For the compound `O=C(NO)c1cnc(N2CCN(C(/C=C/c3ccc(Cl)cc3)CO)CC2)nc1` (centres undefined), the IC50 on Histone deacetylase came out at 1.2 nM; with A2780 [1] (Homo sapiens, A2780), 17 nM.

`O=C(NO)c1cnc(N2CCN(C(/C=C/c3ccc(-c4ccccc4)cc3)CO)CC2)nc1` (centres undefined): the IC50 was found to be 0.9 nM against Histone deacetylase and 29 nM in the series on A2780 [1] (Homo sapiens, A2780).

For `O=C(NO)c1cnc(N2CCN(C(/C=C/c3cccc(F)c3)CO)CC2)nc1` (centres undefined), the half-maximal inhibitory concentration (IC50) at Histone deacetylase was 1.2 nM; with A2780 [1] (Homo sapiens, A2780) it was 36 nM.

Regarding `O=C(NO)c1cnc(N2CCN(C(/C=C/c3ccc(F)cc3)CO)CC2)nc1` (single isomer, unassigned; (+)), in the series on A2780 [1] (a2780), 27 nM corresponded to half-maximal inhibition (IC50).

For the compound `O=C(NO)c1cnc(N2CCN(C(/C=C/c3ccc(F)cc3)CO)CC2)nc1` (single isomer, unassigned; (-)), the AUC(0-inf) turned out to be 521 ng·h/mL in [3] and 466 ng·h/mL in series [4]. Besides, in series [5], the Vd came out at 1.6 L/kg. This compound gave a clearance in [6] of 76.7 mL/min/kg. Also, the midpoint of inhibition with A2780 [1] (a2780), the IC50, lay at 31 nM. Besides, in series [7], the half-life is 0.8 h. In addition, the bioavailability in series [8] is 22%.

On to `O=C(NO)c1cnc(N2CCN(C(/C=C/c3ccccc3)CO)CC2)nc1` (single isomer, unassigned; (-)), for which the concentration for half-maximal inhibition (IC50) against Histone deacetylase came to 1.8 nM; in the series on A2780 [1] (a2780), 30 nM.

Turning to `O=C(NO)c1cnc(N2CCN(C(/C=C/c3ccccc3)CO)CC2)nc1` (stereo in doubt; 3a1), the figures for the IC50 at Histone deacetylase and in the series with A2780 [1] (a2780) were 1 nM and 40 nM, respectively.

Turning to `O=C(NO)c1cnc(N2CCN(C(/C=C/c3ccccc3)CO)CC2)nc1` (stereo in doubt; 3a), the AUC(0-inf) is 413 ng·h/mL in [3] and 316 ng·h/mL in series [4]. In addition, the thermodynamic solubility in series [9] is over 10000 µg/mL; in series [11], 1100 µg/mL (≈ 2980 µM). Also, the Vd in [5] amounted to 5.8 L/kg. In addition, in the series with A2780 [2], the “fold change (FC)” value amounted to 5. In series [6], this compound showed a clearance of 98.3 mL/min/kg. In [10], this compound gave a half-life of 2.6 h. For the same compound, the IC50 turned out to be 2 nM at Histone deacetylase and 25 nM in the series on A2780 [1] (Homo sapiens, A2780). Moreover, the bioavailability in series [8] was 19%.

`O=C(NO)c1cnc(N2CCN(C(/C=C/c3ccc(F)cc3)CO)CC2)nc1` (stereo in doubt; 3i) had an IC50 with A2780 [1] (Homo sapiens, A2780) of 32 nM.

In the case of `O=C(NO)c1cnc(N2CCN(S(=O)(=O)c3ccc4ccccc4c3)CC2)nc1` [R-306465], the area under the curve AUC(0-inf) in series [3] came to 2650 ng·h/mL; in series [4], 3380 ng·h/mL. Moreover, the Vd in series [5] was determined as 0.6 L/kg. The compound further gave a clearance in series [6] of 13.3 mL/min/kg. This compound also gave a half-life in [10] of 1.5 h. In the series on A2780 [1] (Homo sapiens, A2780), 39 nM corresponded to half-maximal inhibition (IC50). The thermodynamic solubility in [12] was under 100 µg/mL. This compound registered a bioavailability in [8] of 20%.
